Reference: ChEMBL document CHEMBL1136954, “Toward the back-up of boceprevir (SCH 503034): discovery of new extended P4-capped ketoamide inhibitors of hepatitis C virus NS3 serine protease with improved potency and pharmacokinetic profiles” (J Med Chem, 2009)

Experiments:
[1] = Cytotoxicity against human hepatocytes assessed as effect on GAPDH RNA level […]; assay type: cell-based, Hepatocyte
Method in brief: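 Counter-screen for cellular toxicity measuring GAPDH; CC50 reported.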

[2] = AUC (0 to 6 hrs) in rat at 10 mg/kg, po; assay type: ADME, organism-based; parameters: time < 6 hr, dose 10 mg/kg, route oral; details: plasma
[3] = Inhibition of HCV NS4A-tethered single chain NS3 serine protease by spectrophotometric assay; parameters: species or system Hepacivirus hominis
Method in brief: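 Continuous assay with NS4A-tethered single-chain NS3 serine protease; potency given as Ki*.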

Hepatitis C virus = test: Antiviral activity against Hepatitis C virus genotype 1 infected in human hepatocytes by replicon assay; assay type: functional, Hepacivirus hominis; details: genotype 1, Hepatocyte
Method in brief: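 HCV genotype 1 replicon cell assay; EC90 reported, within 3-fold at 95% confidence for a single assay and within 2-fold for multiple assays.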

[4] = Drug level in rat liver at 10 mg/kg, po after 6 hrs; assay type: ADME, organism-based; parameters: dose 10 mg/kg, route oral; details: read-out: Drug uptake
Method in brief: (§1)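 Rapid rat oral screen, 2 animals, PO vehicle 40% HPBCD; compound concentration measured in liver at 6 h, or at 8 h where footnoted; plasma AUC taken over 0-6 h.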

[5] = Clearance in cynomolgus monkey at 3 mg/kg, po and at 3 mg/kg, iv; assay type: ADME, organism-based, Macaca fascicularis; details: in vivo
Method in brief: (§2)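 Cynomolgus monkey dosed PO and IV at 3 mpk, 3 animals per route; IV vehicle 20% HPBCD, PO vehicle 0.4% MC. AUC in µM·h, t1/2 in h, clearance mL/min/kg, Vd(ss) L/kg, F in %.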

[6] = AUC in cynomolgus monkey at 3 mg/kg, po; assay type: ADME, organism-based, Macaca fascicularis; parameters: dose 3 mg/kg, route oral; details: plasma; method in brief: as §2
[7] = AUC in rat at 10 mg/kg, iv; assay type: ADME, organism-based; parameters: dose 10 mg/kg, route intravenous; details: plasma
[8] = Clearance in rat at 10 mg/kg, po and at 10 mg/kg, iv; assay type: ADME, organism-based; details: in vivo
Method in brief: (§3)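 Rats dosed PO and IV at 10 mpk, 3 animals per route; IV given in 40% HPBCD, PO in 0.4% MC.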

[9] = Oral bioavailability in cynomolgus monkey at 3 mg/kg; assay type: ADME, organism-based, Macaca fascicularis; details: in vivo; method in brief: as §2
[10] = Volume of distribution at steady state in cynomolgus monkey at 3 mg/kg, po and at 3 mg/kg, iv; assay type: ADME, organism-based, Macaca fascicularis; details: in vivo, read-out: Vdss; method in brief: as §2
[11] = Metabolic stability in cynomolgus monkey urine assessed as recovery of radioactivity at 2 mg/kg, po after 24 hrs; assay type: ADME, organism-based, Macaca fascicularis; parameters: dose 2 mg/kg, route oral; details: in vivo
Method in brief: (§4)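 Two cynomolgus monkeys given the 14C-labelled ketoamide orally at 2 mg/kg; radioactivity collected in bile and urine over 0-24 h and expressed as % of oral dose; plasma also sampled.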

[12] = Volume of distribution at steady state in rat at 10 mg/kg, po and at 10 mg/kg, iv; assay type: ADME, organism-based; details: in vivo, read-out: Vdss; method in brief: as §3
[13] = Metabolic stability in cynomolgus monkey bile assessed as recovery of radioactivity at 2 mg/kg, po after 24 hrs; assay type: ADME, organism-based, Macaca fascicularis; parameters: dose 2 mg/kg, route oral; details: in vivo; method in brief: as §4
[14] = Half life in rat at 10 mg/kg, iv; assay type: ADME, organism-based; parameters: dose 10 mg/kg, route intravenous; details: in vivo; method in brief: as §3
[15] = AUC in cynomolgus monkey at 3 mg/kg, iv; assay type: ADME, organism-based, Macaca fascicularis; parameters: dose 3 mg/kg, route intravenous; details: plasma; method in brief: as §2
[16] = Oral bioavailability in rat at 10 mg/kg; assay type: ADME, organism-based; details: in vivo; method in brief: as §3
[17] = Half life in cynomolgus monkey at 3 mg/kg, iv; assay type: ADME, organism-based, Macaca fascicularis; parameters: dose 3 mg/kg, route intravenous; details: in vivo; method in brief: as §2
[18] = Drug level in rat liver at 10 mg/kg, po after 8 hrs; assay type: ADME, organism-based; parameters: dose 10 mg/kg, route oral; details: read-out: Drug uptake; method in brief: as §1
[19] = AUC in rat at 10 mg/kg, po; assay type: ADME, organism-based; parameters: dose 10 mg/kg, route oral; details: plasma; method in brief: as §3

| AUC(0-t) at 6 h [2] | Ki [3] | concentration at 6 h [4] | SMILES | CC50 [1] | EC90 (Hepatitis C virus) | also measured |
| --- | --- | --- | --- | --- | --- | --- |
| 0.15 µM·h | 9 nM | – | CC(C)[C@H](NC(=O)N[C@H](C(=O)N1C[C@H]2[C@@H]([C@H]1C(=O)NC(CC1CC1)C(=O)C(N)=O)C2(C)C)C(C)(C)C)C(=O)c1nccs1 (mixture of isomers) | > 5000 nM | 90 nM | – |
| 11 µM·h | 4 nM | 2900 nM | C#CCCC(NC(=O)[C@@H]1[C@@H]2[C@H](CN1C(=O)[C@@H](NC(=O)N[C@H](C(=O)C1CC1)C1CCCCC1)C(C)(C)C)C2(C)C)C(=O)C(=O)NC1CC1 (mixture of isomers) | > 5000 nM | 55 nM | – |
| 1.4 µM·h | 7 nM | 800 nM | CC(C)(C)[C@H](NC(=O)N[C@H](C(=O)c1ccccn1)C1CCCCC1)C(=O)N1C[C@H]2[C@@H]([C@H]1C(=O)NC(CC1CC1)C(=O)C(N)=O)C2(C)C (mixture of isomers) | > 5000 nM | 90 nM | – |
| 4.8 µM·h | 8 nM | 900 nM | C#CCCC(NC(=O)[C@@H]1[C@@H]2[C@H](CN1C(=O)[C@@H](NC(=O)N[C@H](C(=O)C1CC1)C(C)C)C(C)(C)C)C2(C)C)C(=O)C(=O)NC1CC1 (mixture of isomers) | > 5000 nM | 70 nM | – |
| 26 µM·h | 25 nM | – | C=CCNC(=O)C(=O)C(CCC)NC(=O)[C@@H]1[C@@H]2[C@H](CN1C(=O)[C@@H](NC(=O)N[C@H](C(=O)C1CC1)C(C)C)C(C)(C)C)C2(C)C (mixture of isomers) | > 5000 nM | 600 nM | – |
| 0.12 µM·h | 7 nM | – | CC(C)[C@H](NC(=O)N[C@H](C(=O)N1C[C@H]2[C@@H]([C@H]1C(=O)NC(CC1CC1)C(=O)C(N)=O)C2(C)C)C(C)(C)C)C(=O)C1CC1 (mixture of isomers) | > 5000 nM | 100 nM | – |
| 1.4 µM·h | 8 nM | 2700 nM | CC(C)(C)[C@H](NC(=O)N[C@H](C(=O)C1CC1)C1CCCCC1)C(=O)N1C[C@H]2[C@@H]([C@H]1C(=O)NC(CC1CC1)C(=O)C(N)=O)C2(C)C (mixture of isomers) | > 5000 nM | 100 nM | – |
| – | 49 nM | – | CC(C)(C)[C@H](NC(=O)NC1(C(=O)OCc2ccccc2)CCCCC1)C(=O)N1C[C@H]2[C@@H]([C@H]1C(=O)NC(CC1CC1)C(=O)C(N)=O)C2(C)C (mixture of isomers) | > 5000 nM | 20 nM | clearance [5]: 43 mL/min/kg; AUC [6]: 0.05 µM·h; AUC [7]: 9.3 µM·h; clearance [8]: 28 mL/min/kg; bioavailability [9]: 3%; Vd [10]: 1.7 L/kg; Stability [11]: 0.8%; Vd [12]: 3.5 L/kg; Stability [13]: 4.3%; half-life [14]: 2.9 h; AUC [15]: 3.4 µM·h; bioavailability [16]: 0%; half-life [17]: 3.1 h |
| 0.42 µM·h | 8 nM | – | CC(C)[C@H](NC(=O)N[C@H](C(=O)N1C[C@H]2[C@@H]([C@H]1C(=O)NC(CC1CC1)C(=O)C(N)=O)C2(C)C)C(C)(C)C)C(=O)c1ccccn1 (mixture of isomers) | > 5000 nM | 200 nM | – |
| 24 µM·h | 9 nM | 8500 nM | C#CCCC(NC(=O)[C@@H]1[C@@H]2[C@H](CN1C(=O)[C@@H](NC(=O)N[C@H](C(=O)C1CC1)C1CCCCC1)C(C)(C)C)C2(C)C)C(=O)C(=O)NCC=C (mixture of isomers) | > 5000 nM | 250 nM | – |
| 55 µM·h | 10 nM | – | C=CCNC(=O)C(=O)C(CCC)NC(=O)[C@@H]1[C@@H]2[C@H](CN1C(=O)[C@@H](NC(=O)N[C@H](C(=O)C1CC1)C1CCCCC1)C(C)(C)C)C2(C)C (mixture of isomers) | > 5000 nM | 500 nM | – |
| – | 27 nM | – | C=CCNC(=O)C(=O)C(CC1CC1)NC(=O)[C@@H]1[C@@H]2[C@H](CN1C(=O)[C@@H](NC(=O)N[C@H](C(=O)C1CC1)C1CCCCC1)C(C)(C)C)C2(C)C (mixture of isomers) | > 5000 nM | 450 nM | – |
| 0.14 µM·h | 14 nM | – | CC(C)(C)NC(=O)N[C@H](C(=O)N1C[C@H]2[C@@H]([C@H]1C(=O)NC(CC1CCC1)C(=O)C(N)=O)C2(C)C)C(C)(C)C (stereo partly specified) [BOCEPREVIR] | > 5000 nM | 350 nM | concentration at 8 h [18]: 300 nM |
| – | 44 nM | – | CC(C)(C)[C@H](NC(=O)NC1(C(=O)NCc2ccccc2)CCCCC1)C(=O)N1C[C@H]2[C@@H]([C@H]1C(=O)NC(CC1CC1)C(=O)C(N)=O)C2(C)C (mixture of isomers) | > 5000 nM | 5000 nM | – |
| – | 5 nM | – | CC(C)[C@H](NC(=O)N[C@H](C(=O)N1C[C@H]2[C@@H]([C@H]1C(=O)NC(CC1CC1)C(=O)C(N)=O)C2(C)C)C(C)(C)C)C(=O)c1ccccc1 (mixture of isomers) | > 5000 nM | 80 nM | AUC [19]: 0.26 µM·h |
